Laboratory results taken from ChEMBL document CHEMBL1138421, “Synthesis and antiproliferative activity of (2R,3R)-disubstituted tetrahydropyrans. Part 2: Effect of side chain homologation” (2007).

Tests used:
Type in all cases: functional
SW1573 = experiment: Antiproliferative activity against human SW1573 cells after 48 hrs by sulforhodamine B assay; settings: SW1573, 48 h; for CC50: read-out: LC50 (the source's name)
Procedure, shortened: (§1)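 Dose-response curves built per compound up to 100 μM maximum; percentage of growth (PG) computed, with GI₅₀, TGI and LC₅₀ taken as concentrations giving PG +50, 0 and −50. TGI and LC₅₀ reported only when below 100 μM. Values in μM, means of two to four experiments with standard deviation.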

A2780 = experiment: Antiproliferative activity against human A2780 cells after 48 hrs by sulforhodamine B assay; settings: A2780, 48 h; procedure, shortened: as §1
WiDr = experiment: Antiproliferative activity against human WiDr cells after 48 hrs by sulforhodamine B assay; procedure, shortened: as §1

Compound | GI50 (SW1573) | GI50 (A2780) | GI50 (WiDr) | TGI (A2780) | TGI (SW1573) | CC50 (SW1573) | LC50 (concentration giving 50% net cell kill) (A2780) | TGI (WiDr)
O=C1COC[C@H]2OCCC[C@H]2O1 | > 100 µM | > 100 µM | > 100 µM |  |  |  |  | 
CC(C)(C)[Si](C)(C)O[C@H]1CCCO[C@@H]1CO (relative stereo) | > 100 µM | > 100 µM | > 100 µM |  |  |  |  | 
COC(=O)/C=C/OC[C@H]1OCCC[C@H]1O[Si](C)(C)C(C)(C)C (relative stereo) | 50 µM | 30 µM | 36 µM | 82 µM |  |  |  | 
c1cc([C@H]2OC[C@H]3OCCC[C@H]3O2)ccc1[C@H]1OC[C@H]2OCCC[C@H]2O1 | > 100 µM | > 100 µM | > 100 µM |  |  |  |  | 
CC(C)(C)[Si](C)(C)O[C@@H]1CCCO[C@@H]1COCC(=O)O (relative stereo) | > 100 µM | > 100 µM | > 100 µM |  |  |  |  | 
O=C(COC[C@H]1OCCC[C@H]1O)OCc1ccccc1 | > 100 µM | > 100 µM | > 100 µM |  |  |  |  | 
CC(C)(C)[Si](C)(C)O[C@@H]1CCCO[C@@H]1COCCCO | > 100 µM | > 100 µM | > 100 µM |  |  |  |  | 
O=C1COC[C@H]2OCCC[C@@H]2O1 (relative stereo) | > 100 µM | > 100 µM | > 100 µM |  |  |  |  | 
O=C(COC[C@H]1OCCC[C@@H]1O)OCc1ccccc1 (relative stereo) | > 100 µM | > 100 µM | > 100 µM |  |  |  |  | 
c1cc([C@H]2OC[C@H]3OCCC[C@H]3O2)nc([C@H]2OC[C@H]3OCCC[C@H]3O2)c1 | > 100 µM | > 100 µM | > 100 µM |  |  |  |  | 
c1ccc([C@H]2OC[C@H]3OCCC[C@H]3O2)cc1 | > 100 µM | > 100 µM | > 100 µM |  |  |  |  | 
C=C[C@H]1CCC[C@@H]([C@H]2COC(C)(C)O2)O1 |  |  | > 100 µM |  |  |  |  | 
CC(C)(C)[Si](C)(C)O[C@@H]1CCCO[C@@H]1CO (relative stereo) | > 100 µM | > 100 µM | > 100 µM |  |  |  |  | 
C=CCOC[C@H]1OCCC[C@H]1O[Si](C)(C)C(C)(C)C (relative stereo) | 18 µM | 15 µM | 88 µM | 32 µM | 39 µM | 85 µM | 68 µM | 
CC(C)(C)[Si](C)(C)O[C@@H]1CCCO[C@@H]1CO/C=C/CO | > 100 µM | > 100 µM | > 100 µM |  |  |  |  | 
COC(=O)CCOC[C@H]1OCCC[C@H]1O[Si](C)(C)C(C)(C)C | > 100 µM | > 100 µM | > 100 µM |  |  |  |  | 
CC(C)(C)[Si](C)(C)O[C@@H]1CCCO[C@@H]1CO/C=C/C(=O)OCc1ccccc1 | 26 µM | 26 µM | 37 µM |  |  |  |  | 
CC(C)(C)[Si](C)(C)O[C@H]1CCCO[C@@H]1COCC(=O)OCc1ccccc1 (relative stereo) | 17 µM | 17 µM | 28 µM | 36 µM | 37 µM | 79 µM | 74 µM | 91 µM
CC(C)(C)[Si](C)(C)O[C@@H]1CCCO[C@@H]1COCC(=O)OCc1ccccc1 | 29 µM | 28 µM | 37 µM | 81 µM | 85 µM |  | 94 µM | 88 µM
